What was measured:
[1] = target: Small conductance calcium-activated potassium channel protein 3 (Rattus norvegicus, UniProt P70605); experiment: Inhibition of SKca channel-mediated after-hypepolarization in rat sympathetic neurons; format: cell-based, Sympathetic neuron
Outline: (§1)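 Rat sympathetic neurones (SK3 SKCa), short-term tissue culture. Action potentials evoked by depolarizing current pulses; afterhyperpolarization amplitude measured before, during and after compound applied in external solution at 2–4 concentrations, at least three neurones. Dequalinium reference in each assay. Hill fits with common Hill coefficient and maximum inhibition per assay gave IC50; EMR = test/dequalinium concentration for 50% AHP inhibition, by simultaneous weighted nonlinear least squares.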

[2] = target: Small conductance calcium-activated potassium channel protein 3 (Rattus norvegicus) (UniProt P70605); experiment: Ratio of concentration drug to dequalinium to cause 50% inhibition of SKca channel-mediated after-hypepolarization in rat sympathetic neurons; format: cell-based; conditions: Sympathetic neuron; outline: as §1
Small conductance calcium-activated potassium channel protein 3 (Rattus norvegicus), sequence (P70605 whole entry): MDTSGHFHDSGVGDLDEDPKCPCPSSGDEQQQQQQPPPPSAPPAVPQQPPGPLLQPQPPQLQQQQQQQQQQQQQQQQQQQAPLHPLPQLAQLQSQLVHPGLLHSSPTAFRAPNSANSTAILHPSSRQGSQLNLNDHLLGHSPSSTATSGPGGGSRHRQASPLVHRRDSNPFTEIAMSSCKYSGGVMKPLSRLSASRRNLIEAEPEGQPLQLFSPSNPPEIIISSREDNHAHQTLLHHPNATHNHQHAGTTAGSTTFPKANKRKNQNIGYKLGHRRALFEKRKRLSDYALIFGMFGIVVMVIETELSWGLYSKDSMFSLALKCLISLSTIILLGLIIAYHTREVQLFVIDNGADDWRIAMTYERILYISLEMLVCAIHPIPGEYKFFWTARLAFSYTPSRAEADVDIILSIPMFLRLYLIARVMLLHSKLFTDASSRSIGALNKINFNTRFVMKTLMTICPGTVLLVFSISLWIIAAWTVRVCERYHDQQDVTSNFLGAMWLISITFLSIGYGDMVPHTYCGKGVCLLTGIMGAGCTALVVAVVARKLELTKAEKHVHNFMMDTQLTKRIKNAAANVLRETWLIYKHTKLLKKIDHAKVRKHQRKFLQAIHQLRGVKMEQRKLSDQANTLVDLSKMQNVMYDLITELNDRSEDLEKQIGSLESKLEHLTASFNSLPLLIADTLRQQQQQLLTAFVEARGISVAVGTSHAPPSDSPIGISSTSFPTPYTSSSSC

Small conductance calcium-activated potassium channel protein 3, sequence (P70605 whole entry): as above

IC50 [1] [nM] | EMR [2] | SMILES
> 30000 |  | N=C(N)NCCCNC(=O)/C=C\C(=O)N(CCCCCCCCN)CCCNC(=N)N
220 | 0.26 | c1ccc2c(NCCCNc3cc(OCCCNc4ccnc5ccccc45)cc(OCCCNc4ccnc5ccccc45)c3)ccnc2c1
27000 |  | N=C(N)NCCCNC(=O)/C=C/C(=O)N(CCCCCCCCN)CCCNC(=N)N
17000 | 33 | N=C(N)NCCCNC(=O)/C=C/C(=O)N(CCCNC(=N)N)Cc1ccc(-c2ccc(CN)cc2)cc1
130 | 0.23 | c1ccc2c(NCCCCCN(CCCNc3ccnc4ccccc34)Cc3cc(OCCCNc4ccnc5ccccc45)cc(OCCCNc4ccnc5ccccc45)c3)ccnc2c1
 | 1 | Cc1cc(N)c2ccccc2[n+]1CCCCCCCCCC[n+]1c(C)cc(N)c2ccccc21
360 | 0.48 | c1ccc2c(NCCCNCc3cc(OCCCNc4ccnc5ccccc45)cc(OCCCNc4ccnc5ccccc45)c3)ccnc2c1
490 | 0.59 | NCCCCCCCCN(CCCNc1ccnc2ccccc12)C(=O)/C=C/C(=O)NCCCNc1ccnc2ccccc12
86 | 0.16 | CC[n+]1ccc(NCCCOc2cccc(OCCCNc3cc[n+](CC)c4ccccc34)c2OCCCNc2cc[n+](CC)c3ccccc23)c2ccccc21
25000 |  | NC(N)=NCc1ccc(/C=C\c2ccc(CN=C(N)N)cc2)cc1
93 | 0.17 | c1ccc2c(NCCCCCN(CCCNc3ccnc4ccccc34)c3cc(OCCCNc4ccnc5ccccc45)cc(OCCCNc4ccnc5ccccc45)c3)ccnc2c1
270 | 0.31 | c1ccc2c(NCCCOc3ccc(CCNc4ccnc5ccccc45)cc3OCCCNc3ccnc4ccccc34)ccnc2c1
130 | 0.23 | c1cc(OCCCNc2ccnc3ccccc23)c(OCCCNc2ccnc3ccccc23)c(OCCCNc2ccnc3ccccc23)c1
 | 0.1 | Nc1cc[n+](CCCC=C(CCCC[n+]2ccc(N)c3ccccc32)CCCC[n+]2ccc(N)c3ccccc32)c2ccccc12
 | 59 | N=C(N)NCc1ccc(/C=C\c2ccc(CNC(=N)N)cc2)cc1

SMILES | IC50 [1] [nM] | EMR [2]
c1ccc2c(c1)c1cc[n+]2CCCCC[n+]2ccc(c3ccccc32)NCCCCCN1 |  | 0.003
c1cc2cc(c1)C[n+]1ccc(c3ccccc31)NCc1ccc(cc1)CNc1cc[n+](c3ccccc13)C2 |  | 0.01
